In PMC4310348 (Drug Design, Development and Therapy, 2015):
≈ marks a conversion by molar mass, not a printed value.

Key:
[1] = test system: Streptococcus uberis (11); test: MIC testing; format: cell-based
Procedure, shortened: (§1)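 Clinical bovine mastitis isolates from Australian dairy cattle, except MRSA isolates, which came from small-animal infections. Streptococci were speciated by biochemical tests and partial 16S rDNA sequencing. S. aureus was separated from coagulase-negative staphylococci by tube coagulase and latex agglutination. MICs followed CLSI guidelines for lipophilic compounds: lowest concentration preventing growth, judged visually and by OD600. MIC50/MIC90 were collated per species.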

[2] = test system: Staphylococcus aureus (20); test: MIC testing; format: cell-based
Procedure, shortened: as §1

[3] = test system: Gram-positive mastitis organisms (57); test: MIC testing; format: cell-based; conditions: all 57 Gram-positive bovine mastitis isolates
Procedure, shortened: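 MICs were run per CLSI guidelines for lipophilic compounds across the pooled bovine mastitis isolates. MIC was the lowest concentration preventing growth, judged visually and by OD600. MIC50 and MIC90 are the lowest concentrations inhibiting 50% and 90% of the whole collection.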

[4] = test system: Coagulase-negative staphylococci (14); test: MIC testing; format: cell-based
Procedure, shortened: as §1

[5] = Solubility of lasalocid in various solvents and milk; format: physicochemical; conditions: thermodynamic from solid
Procedure, shortened: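 Excess solid test compound was added to each solvent and shaken for 24 hours. Samples were then filtered through 0.45 µm nylon, diluted and quantified by reversed-phase C8 HPLC with UV detection at 308 nm. The mobile phase was methanol:1.5% acetic acid (90:10) at 1.0 mL/min. All measurements were made in triplicate.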

MRSA (10) = test: MIC testing; format: cell-based, methicillin-resistant Staphylococcus aureus
Procedure, shortened: as §1

Milk distribution study = format: in vivo, Lactating Holstein dairy cows; conditions: six doses of 150 or 300 mg at 12-hourly intervals per quarter (IVP 7, IVP 8)
Procedure, shortened: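 Lactating Holstein cows aged 2–10 years had two contralateral quarters challenged intramammarily with S. uberis. After mastitis was detected, quarters received a PVP–lasalocid solid dispersion in Miglyol 812/Aerosil R972 after each milking, six infusions 12-hourly. Milk was sampled at set times, with time 0 at the first dose. Samples of 100 µL were extracted with 900 µL methanol, centrifuged and analysed by C8 HPLC-UV at 308 nm.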

[6] = test system: Streptococcus agalactiae (12); test: MIC testing; format: cell-based
Procedure, shortened: as §1

[7] = pH-solubility determination of lasalocid; format: physicochemical
Procedure, shortened: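 pH–solubility used MilliQ water adjusted with NaOH/HCl, or Universal buffer adjusted with 0.2 M NaOH, over pH 1.8–8. The buffer contained boric, citric and phosphoric acids at 0.04 M each. Excess solid was shaken for 24 hours, filtered through 0.45 µm nylon, diluted and quantified by C8 HPLC-UV at 308 nm. Measurements were made in triplicate.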

Q: Which results are given for CC[C@@H](C(=O)[C@@H](C)[C@@H](O)[C@H](C)CCc1ccc(C)c(O)c1C(=O)O)[C@H]1O[C@](CC)([C@H]2CC[C@](O)(CC)[C@H](C)O2)C[C@@H]1C [lasalocid]?
A: MIC50 ([1]; Streptococcus uberis): 0.5 mg/L (≈ 0.846 µM); MIC90 ([1]; Streptococcus uberis): 0.5 mg/L (≈ 0.846 µM); MIC range ([1]; n=11 isolates): 0.5 to 1 mg/L; MIC50 ([2]; Staphylococcus aureus): 1 mg/L (≈ 1.69 µM); MIC90 ([2]; Staphylococcus aureus): 1 mg/L (≈ 1.69 µM); MIC range ([2]; n=20 isolates): 0.5 to 1 mg/L; MIC50 [3]: 2 mg/L (≈ 3.39 µM); MIC90 [3]: 4 mg/L (≈ 6.77 µM); MIC50 [4]: 1 mg/L (≈ 1.69 µM); MIC90 [4]: 2 mg/L (≈ 3.39 µM); MIC range ([4]; n=14 isolates): 0.5 to 2 mg/L; solubility at 24 h ([5]; DMSO, organic solvent or mixture): 298 ± 42.4 mg/mL (≈ 504000 µM); solubility at 24 h ([5]; MilliQ water, water): 0.75 ± 0.1 mg/mL (≈ 1270 µM); solubility at 24 h ([5]; methanol, organic solvent or mixture): 84.7 ± 1.63 mg/mL (≈ 143000 µM); solubility at 24 h ([5]; milk, plasma or biological fluid): 0.438 ± 0.0131 mg/mL (≈ 741 µM); MIC50 (MRSA (10); Staphylococcus aureus, MRSA): 0.5 mg/L (≈ 0.846 µM); MIC90 (MRSA (10); Staphylococcus aureus, MRSA): 0.5 mg/L (≈ 0.846 µM); MIC range (MRSA (10); n=10 isolates from small animals): 0.25 to 0.5 mg/L; Time after the first dose until which high milk concentration was maintained (Milk distribution study): 72 h; Time after the first treatment by which residues in milk were not detectable (Milk distribution study): ≤ 144 h; Time of peak lasalocid concentration in milk after the first dose (Milk distribution study): 24 h; MIC50 ([6]; Streptococcus agalactiae): 2 mg/L (≈ 3.39 µM); MIC90 ([6]; Streptococcus agalactiae): 4 mg/L (≈ 6.77 µM); MIC range ([6]; n=12 isolates): 2 to 4 mg/L; Solubility at pH 1.8 ([7]; MilliQ water with NaOH and HCl for pH adjustment): non-detectable; Solubility at pH 1.8 ([7]; Universal buffer): nondetectable; solubility at 24 h ([7]; Universal buffer, pH 8, aqueous buffer, thermodynamic from solid): 0.00966 ± 4e-05 mg/mL (≈ 16.4 µM)
